Here are results for eight compounds from PMC11364305 (Annals of African Medicine, 2024).

By zone of inhibition is commonly meant the size of the clear area around the sample on an inoculated plate. A lower zone of inhibition goes with a weaker effect on the plate.

Values after ≈ are worked out from the molar mass of the structure shown. “Also recorded” adds a separate entry of the source. Read-outs that look alike come from different tables or passages of the source. A value given as a limit tells only on which side of the number the result lay.

The test system of series [1] is Cryptococcus neoformans test strains (CN and CN MTCC4424). Description: Disc diffusion, text statements for both test strains. Format: cell-based. The note with it: oils/compounds, against the test strains. The method in brief:
(§1)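 Per CLSI M44-A2, modified. Strains were kept on SDA slants at 4°C and subcultured in SDB before use. 100 µl of cell suspension (1.5 × 10^8 cfu/ml) was spread on SDA. Plates got antifungal drug discs (10–20 µg/disc) or 8 mm paper discs soaked with 10 µl of oil or test compound, then incubated at 37°C for 48 h. Inhibition-zone diameter (mm) was recorded in triplicate as mean ± SD.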
(In general: A growth-free zone around the sample is the usual read-out of agar diffusion tests.)

For series [2] the test system is unchanged. Description: Broth microdilution, text statements for both test strains. Format: cell-based. A general note: In broth dilution the organism is exposed to a series of concentrations in liquid medium.
Series [3] has as its system C. neoformans MTCC4424. Description: Disc diffusion assay, MTCC4424. Format: cell-based, Cryptococcus neoformans. The settings on record: 37°C, 48 h, mean±SD; for Diameter of zone of inhibition: 10 μL of essential oil or active compound per disc. The method in brief: as §1
Series [4] concerns C. neoformans (clinical isolate CN). Description: Broth microdilution MIC/MFC, clinical isolate CN. The settings on record: Cryptococcus neoformans. Format: cell-based.
The test system is the same in series [5]. Description: Disc diffusion assay, clinical isolate CN. Format: cell-based, Cryptococcus neoformans. The settings on record: 37°C, 48 h, mean±SD; for Diameter of zone of inhibition: 10 μL of essential oil or active compound per disc. The method in brief:
as §1

A further series can be described thus: Cytotoxicity. Format: cell-based. The note with it: red blood cell suspension (4% RBC from defibrinated blood), pH 7.
Series [6] concerns CN and CN MTCC4424 strains. Description: Checkerboard test, text statements for both test strains. The settings on record: for Interaction with fluconazole: checkerboard, CN and CN MTCC4424. Format: cell-based, Cryptococcus neoformans.
The test system of series [7] is C. neoformans MTCC4424. The series can be described thus: Broth microdilution MIC/MFC, MTCC4424. The settings on record: Cryptococcus neoformans; for MFC: MTCC4424. Format: cell-based.
For series [8], the system named is C. neoformans MTCC4424. Description: Checkerboard microtiter test with fluconazole, MTCC4424. Format: cell-based, Cryptococcus neoformans. The settings on record: for MIC: Cryptococcus neoformans, MTCC4424, 48 h, read-out: MIC of agent alone.
A further series deals with C. neoformans CN. Description: Checkerboard microtiter test with fluconazole, CN. Format: cell-based, Cryptococcus neoformans. The settings on record: for MIC: Cryptococcus neoformans, 48 h, read-out: MIC of agent alone; for Lowering of own MIC: in combination with fluconazole, against CN.
The next series relates to red blood cell (RBC). The series can be described thus: Cytotoxicity. Format: cell-based. The settings on record: 0.1% (v/v) Triton X-100.
[9] abbreviates: Cryptococcus neoformans, MTCC4424, read-out: MIC, oils/compounds, against the test strains.
[10] abbreviates: oils/compounds, against the test strains.
Where [11] appears, read: CD-FLC combination (cinnamaldehyde + fluconazole).
The mark [12] stands for this setting: EL-FLC combination (eugenol + fluconazole).

As for `CC(C)=CCCC(C)=CC=O` (mixture of isomers) [CT, Citral], the “zone of inhibition” value in series [1] is given as > 15 mm. In addition, the MIC in series [2] (setting [9]) is 400 to 1600 µg/mL. Further, in [2] (setting [10]), the “MIC” value is 400 to 1600 µg/mL. Besides, the “Diameter of zone of inhibition” value in the series on C. neoformans MTCC4424 [3] came to 22.66±1.24 mm. In series [4] (24 h), this compound gave an MIC of 800 µg/mL. In addition, in series [5], the “Diameter of zone of inhibition” value was determined as 25.33±2.05 mm. In “Cytotoxicity”, this compound gave a hemolysis at 2 h, 25 μg/mL of 1.78 ± 0.16%; a hemolysis at 2 h, 50 μg/mL of 2.86 ± 0.15%; a hemolysis at 2 h, 100 μg/mL of 3.8 ± 0.18%; a hemolysis at 2 h, 200 μg/mL of 4.29 ± 0.12%. In “Cytotoxicity”, this compound had a hemolysis at 2 h, 400 μg/mL of 4.51 ± 0.13%; a hemolysis at 2 h, 800 μg/mL of 5.98 ± 0.21%; a hemolysis at 2 h, 1600 μg/mL of 6.96 ± 0.1%; a hemolysis at 2 h, 3200 μg/mL of 17.6 ± 1.04%. Moreover, in series [6], the “Reduction of MICs in combination with fluconazole” value (from here on “Reduction of MICs in combination”) is “up to 8 fold” and the “Interaction with fluconazole” value is “less synergistic; also recorded: synergy”. The compound further registered an MIC in the series on C. neoformans MTCC4424 [7] (MTCC4424, 24 h) of 1600 µg/mL.
For `CC(C)=CCC/C(C)=C/CO` [GR, Geraniol], the “zone of inhibition” value in series [1] is given as > 15 mm. The MIC in series [2] (setting [9]) lay in the range of 400 to 1600 µg/mL (≈ 2590 to 10400 µM). Also, the “MIC” value in [2] (setting [10]) fell in the range of 400 to 1600 µg/mL. For the same compound, the “Diameter of zone of inhibition” value in the series on C. neoformans MTCC4424 [3] was 19.33±1.24 mm. Moreover, the MIC in series [4] (24 h) came to 400 µg/mL (≈ 2590 µM). Also, the “Diameter of zone of inhibition” value in [5] stood at 19.33±1.24 mm. In “Cytotoxicity”, this compound gave a hemolysis at 2 h, 25 μg/mL of 1.33 ± 0.17%; a hemolysis at 2 h, 50 μg/mL of 2.16 ± 0.25%; a hemolysis at 2 h, 100 μg/mL of 2.31 ± 0.26%; a hemolysis at 2 h, 200 μg/mL of 2.87 ± 0.23%. In the series “Cytotoxicity”, this compound gave a hemolysis at 2 h, 400 μg/mL of 3.36 ± 0.18%; a hemolysis at 2 h, 800 μg/mL of 3.85 ± 0.11%; a hemolysis at 2 h, 1600 μg/mL of 4.74 ± 0.34%; a hemolysis at 2 h, 3200 μg/mL of 14.3 ± 0.23%. Besides, in series [6], the “Reduction of MICs in combination” value is on record as “up to 8 fold” and the “Interaction with fluconazole” value is “synergy”. The compound also came in with an MIC against C. neoformans MTCC4424 [7] (MTCC4424, 24 h) of 800 µg/mL (≈ 5190 µM).
In the case of `CC(=O)N1CCN(c2ccc(OCC3COC(Cn4ccnc4)(c4ccc(Cl)cc4Cl)O3)cc2)CC1` (stereo not drawn) [KTC, Ketoconazole], the MFC came out at 0.5 µg/mL (≈ 0.941 µM) in [4] and 128 µg/mL (≈ 241 µM) against C. neoformans MTCC4424 [7]. The MIC in series [4] (48 h) was determined as 0.25 µg/mL (≈ 0.47 µM); with C. neoformans MTCC4424 [7] (MTCC4424, 48 h), 64 µg/mL (≈ 120 µM). For the same compound, the “Diameter of the zone of inhibition” value in series [5] (antifungal drugs 10 μg/disc) was 19.33±1.24 mm.
As for `O=C/C=C/c1ccccc1` [CD, Cinnamaldehyde], in series [1], the “zone of inhibition” value is > 15 mm. For the same compound, the MIC in [2] (setting [9]) was 100 µg/mL (≈ 757 µM). For the same compound, in series [2] (setting [10]), the “MIC” value fell in the range of 100 to 200 µg/mL. In addition, the “Diameter of zone of inhibition” value with C. neoformans MTCC4424 [3] is recorded as 45.66±2.49 mm. Also, in the series with C. neoformans MTCC4424 [8] (setting [11]), the “MIC of agent in combination” value came out at 12.50 µg/mL. The MIC with C. neoformans MTCC4424 [8] amounted to 100 µg/mL. The “MIC of agent in combination” value with C. neoformans CN (setting [11]) was 12.50 µg/mL. For the same compound, in the series on C. neoformans CN, the MIC is 100 µg/mL and the “Lowering of own MIC” value was determined as 8 folds. The MIC in series [4] (24 h) came to 100 µg/mL (≈ 757 µM). Further, the “Diameter of zone of inhibition” value in [5] is 48.33±3.39 mm. In the series “Cytotoxicity”, this compound showed a hemolysis at 2 h, 25 μg/mL of 1.84 ± 0.19%; a hemolysis at 2 h, 50 μg/mL of 2.87 ± 0.07%; a hemolysis at 2 h, 100 μg/mL of 3.39 ± 0.12%; a hemolysis at 2 h, 200 μg/mL of 3.96 ± 0.05%. In “Cytotoxicity”, this compound showed a hemolysis at 2 h, 400 μg/mL of 4.4 ± 0.17%; a hemolysis at 2 h, 800 μg/mL of 5.06 ± 0.2%; a hemolysis at 2 h, 1600 μg/mL of 6.22 ± 0.19%; a hemolysis at 2 h, 3200 μg/mL of 18.1 ± 0.4%. For the same compound, in series [6], the “Reduction of MICs in combination” value is “up to 32 fold” and the “Interaction with fluconazole” value is “synergistic interaction”. The same compound returned an MIC in the series with C. neoformans MTCC4424 [7] (MTCC4424, 24 h) of 100 µg/mL (≈ 757 µM).
As for `CCC(C)n1ncn(-c2ccc(N3CCN(c4ccc(OCC5COC(Cn6cncn6)(c6ccc(Cl)cc6Cl)O5)cc4)CC3)cc2)c1=O` (stereo not drawn) [ITC, Itraconazole], the “MIC range (resistance to azoles)” value in series [2] (antifungal drugs, both test strains) is 64 to 256 µg/mL. Besides, the results for the MFC (in [4]; against C. neoformans MTCC4424 [7]) were 128 µg/mL (≈ 181 µM) and 256 µg/mL (≈ 363 µM), respectively. Besides, the MIC is 64 µg/mL (≈ 90.7 µM) in series [4] (48 h) and 128 µg/mL (≈ 181 µM) in the series with C. neoformans MTCC4424 [7] (MTCC4424, 48 h).
Turning to `OC(Cn1cncn1)(Cn1cncn1)c1ccc(F)cc1F` [FLC, Fluconazole, reference compound], the “Diameter of the zone of inhibition” value with C. neoformans MTCC4424 [3] (antifungal drugs 10 μg/disc) was determined as 14.33±1.24 mm. The “MIC of agent in combination” value in the series on C. neoformans MTCC4424 [8] (setting [11]) is 1 µg/mL; in the series on C. neoformans MTCC4424 [8] (setting [12]) it was 1 µg/mL; in the series with C. neoformans CN (setting [11]), 8 µg/mL; with C. neoformans CN (setting [12]), 8 µg/mL. Besides, the MIC came to 8 µg/mL with C. neoformans MTCC4424 [8]; 128 µg/mL with C. neoformans CN; 128 µg/mL (≈ 418 µM) in series [4] (48 h); 8 µg/mL (≈ 26.1 µM) in the series with C. neoformans MTCC4424 [7] (MTCC4424, 48 h). Moreover, the MFC in series [4] is 256 µg/mL (≈ 836 µM); against C. neoformans MTCC4424 [7] it was 32 µg/mL (≈ 104 µM). Further, the “Reduction of MICs in combination” value in series [6] is given as “up to 32 fold”.
As to `C=CCc1ccc(O)c(OC)c1` [EL, Eugenol], in series [1], the “zone of inhibition” value is > 15 mm. The MIC in [2] (setting [9]) came to 200 µg/mL (≈ 1220 µM). Also, the “MIC” value in [2] (setting [10]) fell in the range of 100 to 200 µg/mL. Moreover, in the series with C. neoformans MTCC4424 [3], the “Diameter of zone of inhibition” value came out at 40.33±1.69 mm. The MIC in the series on C. neoformans MTCC4424 [8] came to 200 µg/mL. In addition, the “MIC of agent in combination” value with C. neoformans MTCC4424 [8] (setting [12]) came out at 12.50 µg/mL. Besides, in the series on C. neoformans CN, the MIC is 200 µg/mL and the “Lowering of own MIC” value turned out to be 8 folds. For the same compound, the “MIC of agent in combination” value in the series with C. neoformans CN (setting [12]) turned out to be 12.50 µg/mL. For the same compound, the FICI with C. neoformans CN (combination with fluconazole) is recorded as 0.187. The compound also came in with an MIC in series [4] (24 h) of 200 µg/mL (≈ 1220 µM). Moreover, the “Diameter of zone of inhibition” value in series [5] stood at 22.66±1.24 mm. In the series “Cytotoxicity”, this compound gave a hemolysis at 2 h, 25 μg/mL of 1.65 ± 0.14%; a hemolysis at 2 h, 50 μg/mL of 1.98 ± 0.09%; a hemolysis at 2 h, 100 μg/mL of 3.02 ± 0.08%; a hemolysis at 2 h, 200 μg/mL of 3.72 ± 0.16%. In addition, in the series “Cytotoxicity”, the hemolysis at 2 h, 400 μg/mL turned out to be 4.26 ± 0.16%; the hemolysis at 2 h, 800 μg/mL turned out to be 4.78 ± 0.25%; the hemolysis at 2 h, 1600 μg/mL was found to be 5.6 ± 0.63%; the hemolysis at 2 h, 3200 μg/mL amounted to 19 ± 0.3%. Moreover, in series [6], the “Reduction of MICs in combination” value is “up to 32 fold” and the “Interaction with fluconazole” value is “synergistic interaction”. In addition, the MIC in the series with C. neoformans MTCC4424 [7] (MTCC4424, 24 h) is 200 µg/mL (≈ 1220 µM).
For Triton X-100 [reference compound], the “hemolysis (positive control)” value with red blood cell (RBC) is 100%.
